Results: the M2OR odorant receptor database
Where a chain is given by its changes, count along the chain named.

Legend:
Settings in all cases: stereoisomer not certain
[1] = biological target: T1, OR5M3 (Homo sapiens) (UniProt Q8NGP4)
T1 sequence (whole entry): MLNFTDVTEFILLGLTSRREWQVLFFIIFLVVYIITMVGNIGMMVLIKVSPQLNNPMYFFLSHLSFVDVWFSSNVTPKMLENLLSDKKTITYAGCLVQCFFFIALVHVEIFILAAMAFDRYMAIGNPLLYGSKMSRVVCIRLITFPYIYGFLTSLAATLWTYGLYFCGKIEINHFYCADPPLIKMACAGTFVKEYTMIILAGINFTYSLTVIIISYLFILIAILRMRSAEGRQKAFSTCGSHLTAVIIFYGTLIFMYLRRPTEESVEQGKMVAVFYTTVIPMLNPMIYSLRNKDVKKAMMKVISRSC
Procedure, shortened: (§1)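 Transient luciferase assays in mammalian cell lines were common, though methods varied by source. The values come from published papers and their supplementary material, with extra details from the original authors when needed. Responsive refers to a measured signal the original authors judged statistically different from baseline, and non-responsive (inactive) to the remainder.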

[2] = biological target: T2, OR5K3 (Homo sapiens) (UniProt A6NET4)
T2 sequence (whole entry): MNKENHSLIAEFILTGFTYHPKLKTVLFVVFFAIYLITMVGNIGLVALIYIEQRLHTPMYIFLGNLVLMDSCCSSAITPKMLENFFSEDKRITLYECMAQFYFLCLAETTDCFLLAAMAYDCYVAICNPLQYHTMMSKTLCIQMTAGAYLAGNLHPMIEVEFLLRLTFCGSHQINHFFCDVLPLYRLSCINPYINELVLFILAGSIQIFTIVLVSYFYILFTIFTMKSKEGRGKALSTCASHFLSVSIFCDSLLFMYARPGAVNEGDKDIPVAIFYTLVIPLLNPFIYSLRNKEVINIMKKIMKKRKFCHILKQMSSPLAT
Procedure, shortened: as §1

[3] = biological target: T3, OR5K4 (Homo sapiens) (UniProt A6NMS3)
T3 sequence (whole entry): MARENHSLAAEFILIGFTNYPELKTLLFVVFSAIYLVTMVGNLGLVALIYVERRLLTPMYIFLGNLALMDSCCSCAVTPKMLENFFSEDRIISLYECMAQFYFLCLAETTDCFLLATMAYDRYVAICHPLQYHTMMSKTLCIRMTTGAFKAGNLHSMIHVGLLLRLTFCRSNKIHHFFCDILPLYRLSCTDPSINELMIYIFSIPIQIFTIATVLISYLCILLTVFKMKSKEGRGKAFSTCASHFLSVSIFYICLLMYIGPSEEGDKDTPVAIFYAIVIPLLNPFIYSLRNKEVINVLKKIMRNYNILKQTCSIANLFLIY
Procedure, shortened: as §1

[4] = biological target: T4, OR5L1 (Homo sapiens) (UniProt Q8NGL2)
T4 sequence (whole entry): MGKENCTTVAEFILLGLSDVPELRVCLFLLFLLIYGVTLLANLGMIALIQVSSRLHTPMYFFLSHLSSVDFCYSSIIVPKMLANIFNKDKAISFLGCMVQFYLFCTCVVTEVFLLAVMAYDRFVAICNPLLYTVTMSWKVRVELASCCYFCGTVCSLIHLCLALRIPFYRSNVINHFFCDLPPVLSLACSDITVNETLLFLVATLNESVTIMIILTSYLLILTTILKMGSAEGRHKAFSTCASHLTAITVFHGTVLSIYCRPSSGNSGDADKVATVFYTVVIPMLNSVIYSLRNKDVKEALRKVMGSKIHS
Procedure, shortened: as §1

[5] = biological target: T5, OR5L2 (Homo sapiens) (UniProt Q8NGL0)
T5 sequence (whole entry): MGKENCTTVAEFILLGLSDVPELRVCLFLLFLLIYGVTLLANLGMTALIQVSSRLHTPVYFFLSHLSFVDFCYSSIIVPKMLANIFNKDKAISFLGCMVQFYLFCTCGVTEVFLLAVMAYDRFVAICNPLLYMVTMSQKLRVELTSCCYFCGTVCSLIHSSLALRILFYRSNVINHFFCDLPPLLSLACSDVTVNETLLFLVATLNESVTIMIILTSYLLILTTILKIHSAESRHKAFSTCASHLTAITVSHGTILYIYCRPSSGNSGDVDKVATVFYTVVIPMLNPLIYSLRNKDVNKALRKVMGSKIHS
Procedure, shortened: as §1

[6] = biological target: T6, OR5M1 (Homo sapiens) (UniProt Q8NGP8)
T6 sequence (whole entry): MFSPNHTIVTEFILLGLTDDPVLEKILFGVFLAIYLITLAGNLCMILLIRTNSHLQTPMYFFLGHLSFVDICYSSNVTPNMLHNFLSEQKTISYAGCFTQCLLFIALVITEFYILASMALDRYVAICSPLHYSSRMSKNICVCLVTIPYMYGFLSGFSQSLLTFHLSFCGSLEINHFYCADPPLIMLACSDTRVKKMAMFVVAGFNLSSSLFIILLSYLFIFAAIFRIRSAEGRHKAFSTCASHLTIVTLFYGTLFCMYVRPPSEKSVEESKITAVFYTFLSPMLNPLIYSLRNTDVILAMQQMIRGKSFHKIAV
Procedure, shortened: as §1

[7] = tested on: T7, OR5M1 T295R M301I
T7 sequence (whole entry): T6 sequence (whole entry) with T295R, M301I
Procedure, shortened: as §1

[8] = biological target: T8, OR5M10 (Homo sapiens) (UniProt Q6IEU7)
T8 sequence (whole entry): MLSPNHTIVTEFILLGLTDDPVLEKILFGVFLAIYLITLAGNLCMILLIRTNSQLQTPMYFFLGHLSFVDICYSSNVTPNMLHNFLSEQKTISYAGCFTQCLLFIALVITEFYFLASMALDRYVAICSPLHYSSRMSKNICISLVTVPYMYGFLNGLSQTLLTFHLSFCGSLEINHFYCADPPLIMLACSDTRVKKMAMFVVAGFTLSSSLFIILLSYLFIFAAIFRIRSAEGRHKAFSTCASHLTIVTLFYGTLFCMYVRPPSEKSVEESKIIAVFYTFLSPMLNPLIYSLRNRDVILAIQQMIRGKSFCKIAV
Procedure, shortened: as §1

[9] = biological target: T9, OR5M11 (Homo sapiens) (UniProt Q96RB7)
T9 sequence (whole entry): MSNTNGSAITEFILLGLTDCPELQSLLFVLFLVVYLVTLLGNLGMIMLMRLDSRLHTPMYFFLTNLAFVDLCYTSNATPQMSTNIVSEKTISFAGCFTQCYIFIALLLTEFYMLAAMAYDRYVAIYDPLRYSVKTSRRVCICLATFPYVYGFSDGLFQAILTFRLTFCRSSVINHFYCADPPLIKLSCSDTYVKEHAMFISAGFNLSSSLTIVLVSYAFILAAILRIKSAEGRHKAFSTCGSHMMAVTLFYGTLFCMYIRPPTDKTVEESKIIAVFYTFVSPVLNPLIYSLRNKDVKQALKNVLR
Procedure, shortened: as §1

[10] = tested on: T10, OR5M3 N3Y A156T
T10 sequence (whole entry): T1 sequence (whole entry) with N3Y, A156T
Procedure, shortened: as §1

[11] = biological target: T11, OR5M8 (Homo sapiens) (UniProt Q8NGP6)
T11 sequence (whole entry): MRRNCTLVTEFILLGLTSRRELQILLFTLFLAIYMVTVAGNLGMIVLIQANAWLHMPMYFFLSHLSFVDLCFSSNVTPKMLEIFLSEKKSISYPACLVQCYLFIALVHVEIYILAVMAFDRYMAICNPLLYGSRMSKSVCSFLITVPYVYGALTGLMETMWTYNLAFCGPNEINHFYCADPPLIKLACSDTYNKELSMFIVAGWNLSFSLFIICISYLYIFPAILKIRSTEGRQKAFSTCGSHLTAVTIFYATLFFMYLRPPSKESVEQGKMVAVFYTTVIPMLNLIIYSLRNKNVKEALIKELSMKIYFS
Procedure, shortened: as §1

[12] = biological target: T12, OR5M9 (Homo sapiens) (UniProt Q8NGP3)
T12 sequence (whole entry): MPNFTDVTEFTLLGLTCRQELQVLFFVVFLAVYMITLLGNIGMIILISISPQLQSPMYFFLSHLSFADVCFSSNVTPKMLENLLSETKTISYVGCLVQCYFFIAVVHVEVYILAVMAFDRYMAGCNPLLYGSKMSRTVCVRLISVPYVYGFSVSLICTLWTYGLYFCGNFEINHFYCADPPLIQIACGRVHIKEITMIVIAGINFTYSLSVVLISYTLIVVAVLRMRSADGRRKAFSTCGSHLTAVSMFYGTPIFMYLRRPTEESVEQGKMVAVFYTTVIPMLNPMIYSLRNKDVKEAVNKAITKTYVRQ
Procedure, shortened: as §1

[13] = tested on: T13, OR5MA L2F C311H
T13 sequence (whole entry): T8 sequence (whole entry) with L2F, C311H
Procedure, shortened: as §1

[14] = tested on: T14, OR5MA L2F Q54H C311H
T14 sequence (whole entry): T8 sequence (whole entry) with L2F, Q54H, C311H
Procedure, shortened: as §1

[15] = biological target: T15, OR5P2 (Homo sapiens) (UniProt Q8WZ92)
T15 sequence (whole entry): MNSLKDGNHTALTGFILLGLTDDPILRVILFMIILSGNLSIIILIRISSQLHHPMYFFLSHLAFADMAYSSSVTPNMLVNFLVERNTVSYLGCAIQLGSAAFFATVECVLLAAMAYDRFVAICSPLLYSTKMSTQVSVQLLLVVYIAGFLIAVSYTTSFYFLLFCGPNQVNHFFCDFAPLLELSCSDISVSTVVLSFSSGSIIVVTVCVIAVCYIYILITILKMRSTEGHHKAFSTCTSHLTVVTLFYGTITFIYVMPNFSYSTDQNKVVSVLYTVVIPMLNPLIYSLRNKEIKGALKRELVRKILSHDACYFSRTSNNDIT
Procedure, shortened: as §1

[16] = biological target: T16, OR5P3 (Homo sapiens) (UniProt Q8WZ94)
T16 sequence (whole entry): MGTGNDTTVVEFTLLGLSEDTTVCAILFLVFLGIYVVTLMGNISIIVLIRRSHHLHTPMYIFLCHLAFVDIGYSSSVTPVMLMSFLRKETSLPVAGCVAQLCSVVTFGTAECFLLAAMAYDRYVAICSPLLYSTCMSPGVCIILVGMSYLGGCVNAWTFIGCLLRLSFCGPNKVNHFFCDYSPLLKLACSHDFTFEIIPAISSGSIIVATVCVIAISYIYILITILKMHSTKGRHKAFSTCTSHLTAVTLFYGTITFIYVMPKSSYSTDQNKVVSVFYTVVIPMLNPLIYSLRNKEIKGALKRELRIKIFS
Procedure, shortened: as §1

[17] = tested on: T17, OR5P3 L301R
T17 sequence (whole entry): T16 sequence (whole entry) with L301R
Procedure, shortened: as §1

[18] = tested on: T18, OR5R1 C122R S128G F184L
T18 sequence (whole entry): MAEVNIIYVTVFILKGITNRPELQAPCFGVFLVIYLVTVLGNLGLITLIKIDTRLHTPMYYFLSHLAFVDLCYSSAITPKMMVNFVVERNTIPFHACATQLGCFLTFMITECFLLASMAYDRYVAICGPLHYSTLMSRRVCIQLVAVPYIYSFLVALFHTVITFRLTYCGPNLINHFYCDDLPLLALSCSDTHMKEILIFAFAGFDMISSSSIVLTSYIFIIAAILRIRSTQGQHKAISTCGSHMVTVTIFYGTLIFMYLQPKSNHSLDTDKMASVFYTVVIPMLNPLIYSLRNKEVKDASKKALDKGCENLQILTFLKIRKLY
Procedure, shortened: as §1

[19] = biological target: T19, OR5T1 (Homo sapiens) (UniProt Q8NG75)
T19 sequence (whole entry): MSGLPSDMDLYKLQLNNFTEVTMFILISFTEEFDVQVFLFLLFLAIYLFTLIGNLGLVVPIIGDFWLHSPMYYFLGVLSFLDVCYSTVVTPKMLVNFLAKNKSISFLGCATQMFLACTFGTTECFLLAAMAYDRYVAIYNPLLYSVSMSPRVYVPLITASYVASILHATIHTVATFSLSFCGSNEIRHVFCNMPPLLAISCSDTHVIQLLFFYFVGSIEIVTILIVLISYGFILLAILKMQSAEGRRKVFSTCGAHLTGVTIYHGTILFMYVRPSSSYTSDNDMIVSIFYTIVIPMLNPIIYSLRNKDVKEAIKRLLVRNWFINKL
Procedure, shortened: as §1

[20] = biological target: T20, OR5T2 (Homo sapiens) (UniProt Q8NGG2)
T20 sequence (whole entry): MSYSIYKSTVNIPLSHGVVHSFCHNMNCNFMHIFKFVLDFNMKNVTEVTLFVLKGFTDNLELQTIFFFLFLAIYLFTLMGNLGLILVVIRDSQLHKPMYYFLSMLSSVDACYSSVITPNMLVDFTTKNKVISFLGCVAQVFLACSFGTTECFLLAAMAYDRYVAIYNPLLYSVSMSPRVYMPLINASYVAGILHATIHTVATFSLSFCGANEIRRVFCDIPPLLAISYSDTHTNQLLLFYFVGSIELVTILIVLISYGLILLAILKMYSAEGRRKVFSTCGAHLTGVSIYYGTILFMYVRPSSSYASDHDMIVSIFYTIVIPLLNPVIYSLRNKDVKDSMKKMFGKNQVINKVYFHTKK
Procedure, shortened: as §1

Measured: odorant receptor agonist call

CCCCCC1CCC(=O)O1 (configuration not stated)
inactive: [1]

CC(=O)c1nccnc1C
inactive: [2] | [3]

COc1nccnc1CC(C)C
inactive: [2] | [3] | [1]

Cc1cnccn1
inactive: [2] | [3]

CCc1nccnc1OC
inactive: [2] | [3]

CCc1ncc(C)nc1CC
inactive: [2] | [3] | [1]

CCC1OC(=O)C(O)=C1C (configuration not stated)
inactive: all assays above

CCC(C)c1nccnc1OC (configuration not stated)
inactive: [2] | [3] | [1]

CC(C)CC=O
inactive: [1]

CCC=CCC=O
inactive: [1]

Cc1cnc(C)c(C)n1
inactive: all assays above

C=Cc1cnccn1
inactive: [2] | [3]

CC1CCc2nccnc21 (configuration not stated)
inactive: [2] | [3]

CCC1OC(C)=C(O)C1=O (configuration not stated)
active: [1]
inactive: all other assays above

CC(=O)c1cnccn1
inactive: [2] | [3] | [1]

CCc1nccnc1C(C)=O
inactive: [2] | [3]

CCCC(S)CCOC(C)=O (configuration not stated)
inactive: all assays above

CCc1nccnc1C
inactive: [2] | [3]

CCCCCCC=CCCC=O
inactive: all assays above

CCCCCC(S)C(C)CO (configuration not stated)
not listed: [7] | [10] | [13] | [14] | [17] | [18]
inactive: all other assays above

CCC(S)C(C)CO (configuration not stated)
not listed: [7] | [10] | [13] | [14] | [17] | [18]
inactive: all other assays above
